Measurements published in ChEMBL document CHEMBL1240347, “MK-7009, a potent and selective inhibitor of hepatitis C virus NS3/4A protease” (Antimicrob Agents Chemother, 2010).

Columns and labels:
[1] = system: Hepatitis C virus; experiment: Antiviral activity against Hepatitis C virus containing NS3/4a H77 sequence by transient cell-base protease activity; assay type: functional, organism-based, Hepacivirus hominis
[2] = Metabolic stability in rhesus monkey liver assessed as drug level at 5 mg/kg, po after 24 hrs by LC/MS/MS analysis; assay type: ADME, organism-based, Macaca mulatta; parameters: dose 5 mg/kg, route oral; settings: read-out: Drug uptake
Summary of the method: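 Single oral dose in polyethylene glycol 400 (2.0 ml/kg). A liver biopsy (~200 μl) was taken under sedation and homogenized in 4 volumes of deionized water. Drug was quantified by LC/MS/MS after protein precipitation.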

Compound `CC[C@@H]1C[C@]1(NC(=O)[C@@H]1C[C@@H]2CN1C(=O)[C@H](C(C)(C)C)NC(=O)OCC(C)(C)CCCCc1cccc3c1CN(C3)C(=O)O2)C(=O)NS(=O)(=O)C1CC1` [VANIPREVIR] has an EC50 [1] of 4.5 nM and a concentration at 24 h [2] of 200 nM.
